Data on 23 compounds can be found in ChEMBL document CHEMBL4270594, “Design, synthesis and pharmacological evaluation of new 3-(1H-benzimidazol-2-yl)quinolin-2(1H)-one derivatives as potential antitumor agents” (Eur J Med Chem, 2018).

Test [1] has as its system HepG2. Put plainly: Cytotoxicity against human HepG2 cells after 48 hrs by MTT assay. It counts as functional, cell-based. To be noted: HepG2, 48 h. The method in brief:
(§1)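 MTT cytotoxicity assay run against HepG2 and BEL-7404 liver cancer, SK-OV-3 ovarian, NCI-H460 large-cell lung cancer and HL-7702 normal liver cells. 5-fluorouracil and cisplatin served as positive controls. IC50 is given as mean ± SD of three repeat experiments.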
For orientation: Formazan colour is commonly taken as a measure of viable cells.

Another test deals with SK-OV-3. The test can be described thus: Cytotoxicity against human SKOV3 cells after 48 hrs by MTT assay. In kind it is functional, cell-based. To be noted: SK-OV-3, 48 h. In outline: as §1
For another test, the system named is NCI-H460. The test can be described thus: Cytotoxicity against human NCI-H460 cells after 48 hrs by MTT assay. It counts as functional, cell-based. To be noted: NCI-H460, 48 h. In outline: as §1
The test system of test [2] is BEL-7404 tumor cell line. The test can be described thus: Cytotoxicity against human Bel7404 cells after 48 hrs by MTT assay. It counts as functional, cell-based. To be noted: BEL-7404, 48 h. The method in brief: as §1
In the next test the test system is L02. The test can be described thus: Cytotoxicity against human HL-7702 cells after 48 hrs by MTT assay. It counts as cell-based. To be noted: L02, 48 h. The method in brief:
as §1

Test [3] has as its system HepG2. The test can be described thus: Upregulation of p53 protein expression in human HepG2 cells at 10 uM after 12 hrs by Western blot analysis. In kind it is functional, cell-based. On the technique in general: Immunoblotting shows a protein as a band on a membrane.
In test [4] the test system is BEL-7404 tumor cell line. Put plainly: Antitumor activity against human Bel7404 cells xenografted in Balb/c nude mouse assessed as relative tumor volume increment rate at 25 mg/kg/2 days, ip for 20 days measured on day 21 post last dose relative to control. It counts as functional. For orientation: A xenograft is tissue or cells of one species grown in another, often human tumour cells in immunodeficient mice.

In test [5] the test system is BEL-7404 tumor cell line. Put plainly: Antitumor activity against human Bel7404 cells xenografted in Balb/c nude mouse assessed as tumor growth inhibition at 25 mg/kg/2 days, ip for 20 days measured on day 21 post last dose relative to control. In kind it is functional. To be noted: BEL-7404, ip, read-out: TGI.

Calls of active or inactive are those of the source. The calls are words filed in the database; no cut-off is given here. Some results are limits rather than exact numbers.

Turning to `COc1ccc2[nH]c(=O)c(-c3nc4cc(Br)ccc4[nH]3)cc2c1`, the IC50 in the test with HepG2 [1], in the test with SK-OV-3, in the test with NCI-H460, in the test with BEL-7404 tumor cell line [2] and with L02 was more than 100 µM each time.
Regarding `O=c1[nH]c2ccccc2cc1-c1nc2cc(Br)ccc2[nH]1`, the IC50 was 10.8 µM in the test with HepG2 [1]; 11.4 µM in the test with SK-OV-3; 16.8 µM in the test with NCI-H460; 14.5 µM with BEL-7404 tumor cell line [2]; more than 100 µM in the test on L02.
For the compound `O=c1[nH]c2ccccc2cc1-c1nc2ccccc2[nH]1`, the IC50 was 29.6 µM in the test on HepG2 [1]; 13.8 µM in the test with SK-OV-3; more than 100 µM with NCI-H460; more than 100 µM in the test on BEL-7404 tumor cell line [2]; more than 100 µM in the test with L02. The outcome in the test on HepG2 [3] was inactive.
Take `COc1ccc2[nH]c(=O)c(-c3nc4cc([N+](=O)[O-])ccc4[nH]3)cc2c1`: the IC50 with HepG2 [1], in the test on SK-OV-3, with NCI-H460, with BEL-7404 tumor cell line [2] and in the test with L02 was more than 100 µM in each case.
Consider `Cc1cc2nc(-c3cc4cc5c(cc4[nH]c3=O)OCO5)[nH]c2cc1C`, for which the IC50 with HepG2 [1] was 18.7 µM; in the test with SK-OV-3 it was 10.6 µM; with NCI-H460 it was 23.8 µM; with BEL-7404 tumor cell line [2] it was 15.7 µM; in the test on L02 it was more than 100 µM.
In the case of `Cc1ccc2[nH]c(=O)c(-c3nc4cc(F)ccc4[nH]3)cc2c1`, the IC50 with HepG2 [1], in the test on SK-OV-3, in the test on NCI-H460, with BEL-7404 tumor cell line [2] and in the test with L02 was more than 100 µM throughout.
Turning to `O=c1[nH]c2cc3c(cc2cc1-c1nc2cc([N+](=O)[O-])ccc2[nH]1)OCO3`, the IC50 in the test with HepG2 [1], with SK-OV-3, with NCI-H460, with BEL-7404 tumor cell line [2] and in the test with L02 was more than 100 µM throughout.
`Cc1ccc2[nH]c(=O)c(-c3nc4cc(Br)ccc4[nH]3)cc2c1`: the IC50 with HepG2 [1], in the test on SK-OV-3, in the test with NCI-H460, in the test on BEL-7404 tumor cell line [2] and with L02 was more than 100 µM in each case.
Take `O=c1[nH]c2ccccc2cc1-c1nc2cc([N+](=O)[O-])ccc2[nH]1`: the IC50 with HepG2 [1], in the test with SK-OV-3, in the test with NCI-H460, with BEL-7404 tumor cell line [2] and in the test on L02 was more than 100 µM each time.
`Cc1ccc2[nH]c(=O)c(-c3nc4cc([N+](=O)[O-])ccc4[nH]3)cc2c1`: the IC50 in the test on HepG2 [1], in the test on SK-OV-3, in the test with NCI-H460, with BEL-7404 tumor cell line [2] and with L02 was more than 100 µM in each case.
Turning to `COc1ccc2[nH]c(=O)c(-c3nc4cc(Cl)ccc4[nH]3)cc2c1`, the IC50 with HepG2 [1], in the test with SK-OV-3, with NCI-H460, in the test with BEL-7404 tumor cell line [2] and in the test with L02 was more than 100 µM each time.
Turning to `O=c1[nH]c2cc3c(cc2cc1-c1nc2cc(F)ccc2[nH]1)OCO3`, the IC50 with HepG2 [1] was 12.4 µM; in the test on SK-OV-3 it was more than 100 µM; in the test on NCI-H460, more than 100 µM; in the test with BEL-7404 tumor cell line [2] it was 10.3 µM; in the test with L02, more than 100 µM.
For the compound `COc1ccc2[nH]c(=O)c(-c3nc4cc(F)ccc4[nH]3)cc2c1`, the IC50 in the test with HepG2 [1], in the test on SK-OV-3, with NCI-H460, with BEL-7404 tumor cell line [2] and in the test with L02 was more than 100 µM in each case.
With `Cc1ccc2[nH]c(=O)c(-c3nc4ccccc4[nH]3)cc2c1`, the IC50 with HepG2 [1], in the test with SK-OV-3, in the test on NCI-H460, in the test with BEL-7404 tumor cell line [2] and in the test with L02 was more than 100 µM in each case.
For `COc1ccc2[nH]c(=O)c(-c3nc4cc(C)c(C)cc4[nH]3)cc2c1`, the IC50 in the test with HepG2 [1], in the test on SK-OV-3, in the test on NCI-H460, in the test with BEL-7404 tumor cell line [2] and with L02 was more than 100 µM each time.
Consider `O=c1[nH]c2ccccc2cc1-c1nc2cc(F)ccc2[nH]1`, for which the IC50 with HepG2 [1] was 15.2 µM; in the test with SK-OV-3, 18.3 µM; in the test with NCI-H460, 24.2 µM; in the test with BEL-7404 tumor cell line [2], 27.4 µM; in the test with L02, more than 100 µM.
For `O=c1[nH]c2cc3c(cc2cc1-c1nc2ccccc2[nH]1)OCO3`, the IC50 with HepG2 [1] was 25.6 µM; in the test with SK-OV-3, 32.2 µM; in the test with NCI-H460, more than 100 µM; in the test with BEL-7404 tumor cell line [2] it was more than 100 µM; in the test on L02, more than 100 µM.
As for `Cc1cc2nc(-c3cc4ccccc4[nH]c3=O)[nH]c2cc1C`, the IC50 in the test with HepG2 [1], in the test with SK-OV-3, in the test on NCI-H460, with BEL-7404 tumor cell line [2] and with L02 was more than 100 µM each time.
In the case of `Cc1ccc2[nH]c(=O)c(-c3nc4cc(C)c(C)cc4[nH]3)cc2c1`, the IC50 with HepG2 [1], in the test with SK-OV-3, in the test with NCI-H460, in the test with BEL-7404 tumor cell line [2] and in the test on L02 was more than 100 µM throughout.
Turning to `COc1ccc2[nH]c(=O)c(-c3nc4ccccc4[nH]3)cc2c1`, the IC50 in the test on HepG2 [1], in the test with SK-OV-3, in the test on NCI-H460, with BEL-7404 tumor cell line [2] and in the test with L02 was more than 100 µM in each case.
As to `Cc1ccc2[nH]c(=O)c(-c3nc4cc(Cl)ccc4[nH]3)cc2c1`, the IC50 is 26.6 µM in the test on HepG2 [1]; 33 µM in the test on SK-OV-3; 36.5 µM in the test with NCI-H460; 39 µM in the test on BEL-7404 tumor cell line [2]; more than 100 µM in the test with L02.
`O=c1[nH]cc(F)c(=O)[nH]1` [FLUOROURACIL] yielded an IC50 in the test with BEL-7404 tumor cell line [2] of 40.2 µM. Moreover, the T/C in the test on BEL-7404 tumor cell line [4] is reported as 56.1%. The inhibition in vivo at 25 mg/kg with BEL-7404 tumor cell line [5] amounted to 34.5%.
Regarding `O=c1[nH]c2cc3c(cc2cc1-c1nc2cc(Br)ccc2[nH]1)OCO3`, the IC50 in the test with HepG2 [1], in the test with SK-OV-3, in the test with NCI-H460, in the test with BEL-7404 tumor cell line [2] and in the test with L02 was more than 100 µM in each case.

By IC50 is commonly meant the concentration that gives 50% inhibition. The low end stands for greater potency in that assay, the high end for weaker potency in that assay. By T/C is commonly meant the result in the treated group divided by that in the control group, in per cent.
